# Published values from different studies.
# Compare with care: the assays were run in different laboratories.
# Organism: Mycolicibacterium smegmatis
# Read-out: microbial growth
Compound,technique,strain,time,MIC
NC[C@H]1O[C@@H](O[C@@H]([C@H](NCCCC(=O)NCc2ccc(N3CCC(Oc4ccc(OC(F)(F)F)cc4)CC3)cc2)C(N)=O)[C@H]2O[C@@H](n3ccc(=O)[nH]c3=O)C(O)C2O)[C@H](O)[C@@H]1O (stereo partly drawn),,ATCC607,,0.2 µg/mL
CC(C)=CCC/C(C)=C/CNC(=O)COC1C2CC3CC(C2)CC1C3 (stereo not drawn),,,,6.2 µg/mL
CO[C@H]1/C=C/O[C@@]2(C)Oc3c(C)c(O)c4c(O)c(c(/C=N/N5CCN(C)CC5)c(O)c4c3C2=O)NC(=O)/C(C)=C\C=C\[C@H](C)[C@H](O)[C@@H](C)[C@@H](O)[C@@H](C)[C@H](OC(C)=O)[C@@H]1C,,,,2 µg/mL
COC1C(O)C(n2ccc(=O)[nH]c2=O)OC1C(OC1OC(C(=O)NC2CCCCNC2=O)=CC(O)C1O)C(N)=O (stereo not drawn),broth dilution,ATCC607,,6.5 µg/mL
CC(C)=CCC/C(C)=C/CNCCOc1cccc2ccccc12,,,,12 µg/mL
CO[C@H]1/C=C/O[C@@]2(C)Oc3c(C)c(O)c4c(O)c(c(/C=N/N5CCN(C)CC5)c(O)c4c3C2=O)NC(=O)/C(C)=C\C=C\[C@H](C)[C@H](O)[C@@H](C)[C@@H](O)[C@@H](C)[C@H](OC(C)=O)[C@@H]1C,resazurin,ATCC607,72 h,1.58 µg/mL
Cc1ccc(-c2nc3ccc(C)cn3c2CC(=O)N(C)C)cc1,broth dilution,,,> 50 µM
CO[C@H]1/C=C/O[C@@]2(C)Oc3c(C)c(O)c4c(O)c(c(/C=N/N5CCN(C)CC5)c(O)c4c3C2=O)NC(=O)/C(C)=C\C=C\[C@H](C)[C@H](O)[C@@H](C)[C@@H](O)[C@@H](C)[C@H](OC(C)=O)[C@@H]1C,agar dilution,,,> 25 µg/mL
CO[C@H]1/C=C/O[C@@]2(C)Oc3c(C)c(O)c4c(O)c(c(/C=N/N5CCN(C)CC5)c(O)c4c3C2=O)NC(=O)/C(C)=C\C=C\[C@H](C)[C@H](O)[C@@H](C)[C@@H](O)[C@@H](C)[C@H](OC(C)=O)[C@@H]1C,broth dilution,ATCC607,,> 200 µg/mL
CC(C)=CCC/C(C)=C/COCC(=O)NC1C2CC3CC(C2)CC1C3 (stereo not drawn),,,,25 µg/mL
O=C(Nc1ncc([N+](=O)[O-])s1)c1ccccn1,agar dilution,MC^2155,,100 µM
CC(C)=CCC/C(C)=C/CNCCCOC1C2CC3CC(C2)CC1C3 (stereo not drawn),,,,6.2 µg/mL
CNC(=O)c1cc(Oc2ccc(NC(=O)Nc3ccc(Cl)c(C(F)(F)F)c3)cc2)ccn1,,MC2155,,50 µM
C[C@@H]([C@H](N)C(=O)N[C@H](C(=O)O)[C@H]1O[C@@H](n2ccc(=O)[nH]c2=O)[C@H](O)[C@@H]1O)[C@H](O)c1ccc(O)cn1,resazurin,ATCC607,72 h,> 50 µg/mL
CN[C@H](CC(C)C)C(=O)N[C@H]1C(=O)N[C@@H](CC(N)=O)C(=O)N[C@H]2C(=O)N[C@H]3C(=O)N[C@H](C(=O)N[C@H](C(=O)O)c4cc(O)cc(O)c4-c4cc3ccc4O)[C@H](O)c3ccc(c(Cl)c3)Oc3cc2cc(c3O[C@@H]2O[C@H](CO)[C@@H](O)[C@H](O)[C@H]2O[C@H]2C[C@](C)(N)[C@H](O)[C@H](C)O2)Oc2ccc(cc2Cl)[C@H]1O,resazurin,MC^2155,24 h,0.78 µg/mL
CC(C)=CCC/C(C)=C/CNCCNC1C2CC3CC(C2)CC1C3 (stereo not drawn),,,,3.1 µg/mL
O=C(Nc1ccccc1)Nc1ncc([N+](=O)[O-])s1,agar dilution,MC^2155,,> 100 µM
CN[C@@H]1[C@@H](O)[C@@H](O[C@@H]2[C@@H](O)[C@H](O[C@H]3O[C@H]([C@@H](C)O)[C@@H](O)[C@H](O)[C@H]3N)[C@@H](N)C[C@H]2N)OC[C@]1(C)O,broth dilution,,72 h,8 µg/mL
